Data published in ChEMBL document CHEMBL2034817, “Synthesis and evaluation of 4- and 5-pyridazin-3-one phenoxypropylamine analogues as histamine-3 receptor antagonists” (Bioorg Med Chem, 2012).
One block for each molecule: values may come before it. Activity calls are given as the source filed them. No cut-off for these calls is given here.

Columns and labels:
Histamine H3 receptor [1] = target: Histamine H3 receptor (Rattus norvegicus, UniProt Q9QYN8); assay: Displacement of [3H]-Nalpha-methylhistamine from rat histamine H3 receptor expressed in CHO-A3 cells after 4 hrs by scintillation proximity assay; assay type: cell-based
Method in brief: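 Rat H3 receptor in pIRES-neo3 stably transfected into CHO-A3 cells, clonally selected; washed membranes in Tris–HCl pH 7.4, 5 mM MgCl2, 0.1% BSA, 10 µg protein/well; ~1 nM final [3H]-N-alpha-methylhistamine, compounds 0.01 nM–30 µM, SPA beads, 4 h room temperature, dark; nonspecific with 10 µM clobenpropit; scintillation counting.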

Histamine H3 receptor [2] = target: Histamine H3 receptor (Homo sapiens, UniProt Q9Y5N1); assay: Displacement of [3H]-Nalpha-methylhistamine from human histamine H3 receptor expressed in CHO cells after 4 hrs by scintillation proximity assay; assay type: cell-based
Method in brief: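 Membranes from CHO cells stably expressing human H3 receptor, in 50 mM Tris–HCl pH 7.4, 5 mM MgCl2, 0.1% BSA, 10 µg protein/well; ~1 nM final [3H]-N-alpha-methylhistamine; compounds 0.01 nM–30 µM; SPA beads; 4 h room temperature, dark; nonspecific binding with 10 µM clobenpropit; scintillation counting. Assay-to-assay variation typically within 2.5-fold.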

[3] = Half life in Sprague-Dawley rat at 1 mg/kg, iv; assay type: ADME, organism-based; parameters: dose 1 mg/kg, route intravenous; conditions: in vivo
Method in brief: (§1)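 Adult male Sprague–Dawley rats (275–350 g). iv dosing via lateral tail vein (3% DMSO/30% Solutol/67% PBS or 100% saline); oral gavage after overnight fast (Tween 80/propylene carbonate/propylene glycol, saline, or 2% HCl–water). Seven serial tail-vein blood samples over 6 or 24 h; plasma protein-precipitated with acetonitrile, LC–MS/MS; noncompartmental parameters.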

[4] = Volume of distribution in Sprague-Dawley rat at 1 mg/kg, iv; assay type: ADME, organism-based; parameters: dose 1 mg/kg, route intravenous; conditions: in vivo; method in brief: as §1
[5] = Clearance in Sprague-Dawley rat at 1 mg/kg, iv; assay type: ADME, organism-based; parameters: dose 1 mg/kg, route intravenous; conditions: in vivo; method in brief: as §1
[6] = AUC (0 to t) in Sprague-Dawley rat at 5 mg/kg, po; assay type: ADME, organism-based; parameters: dose 5 mg/kg, route oral; conditions: plasma; method in brief: as §1
[7] = Cmax in Sprague-Dawley rat at 5 mg/kg, po; assay type: ADME, organism-based; parameters: dose 5 mg/kg, route oral; conditions: in vivo; method in brief: as §1
[8] = Oral bioavailability in Sprague-Dawley rat at 5 mg/kg; assay type: ADME, organism-based; conditions: in vivo; method in brief: as §1
[9] = Ratio of drug level in brain to plasma in Sprague-Dawley rat at 5 mg/kg, po at 6 hrs; assay type: ADME, organism-based; parameters: dose 5 mg/kg, route oral; conditions: read-out: BPR
Method in brief: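 Brain-to-plasma ratio from the 6 h time point after 5 mg/kg po dosing in Sprague–Dawley rats; plasma drug measured by LC–MS/MS after acetonitrile protein precipitation.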

Histamine H1 receptor = Histamine H1 receptor (Homo sapiens, UniProt P35367); assay: Binding affinity to human histamine H1 receptor
Histamine H2 receptor = Histamine H2 receptor (Homo sapiens, UniProt P25021); assay: Binding affinity to human histamine H2 receptor
Histamine H4 receptor = Histamine H4 receptor (Homo sapiens, UniProt Q9H3N8); assay: Binding affinity to human histamine H4 receptor
[10] = Half life in human liver microsomes; assay type: ADME, Microsome
[11] = Half life in mouse liver microsomes; assay type: ADME, Microsome
[12] = Half life in rat liver microsomes; assay type: ADME, Microsome
[13] = Half life in monkey liver microsomes; assay type: ADME, Macaca mulatta, Microsome; conditions: rhesus monkey
Cytochrome P450 1A2 = target: T1, Cytochrome P450 1A2 (Homo sapiens, UniProt P05177); assay: Inhibition of CYP1A2; assay type: ADME
T1 sequence (P05177 whole entry): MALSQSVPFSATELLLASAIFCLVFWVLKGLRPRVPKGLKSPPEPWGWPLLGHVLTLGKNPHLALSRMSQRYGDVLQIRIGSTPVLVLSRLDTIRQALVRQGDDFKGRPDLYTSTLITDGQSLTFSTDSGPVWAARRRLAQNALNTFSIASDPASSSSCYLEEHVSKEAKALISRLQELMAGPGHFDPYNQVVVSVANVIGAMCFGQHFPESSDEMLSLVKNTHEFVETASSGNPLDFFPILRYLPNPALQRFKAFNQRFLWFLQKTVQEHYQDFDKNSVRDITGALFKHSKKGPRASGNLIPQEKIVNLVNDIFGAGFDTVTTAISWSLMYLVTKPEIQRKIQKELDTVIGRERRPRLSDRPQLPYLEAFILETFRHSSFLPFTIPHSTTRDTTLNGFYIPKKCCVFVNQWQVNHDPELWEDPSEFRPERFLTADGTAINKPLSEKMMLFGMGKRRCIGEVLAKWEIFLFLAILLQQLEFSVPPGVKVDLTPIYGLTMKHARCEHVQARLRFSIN

Cytochrome P450 2C9 = Cytochrome P450 2C9 (Homo sapiens, UniProt P11712); assay: Inhibition of CYP2C9; assay type: ADME
Cytochrome P450 2C19 = Cytochrome P450 2C19 (Homo sapiens, UniProt P33261); assay: Inhibition of CYP2C19; assay type: ADME
Cytochrome P450 2D6 = Cytochrome P450 2D6 (Homo sapiens, UniProt P10635); assay: Inhibition of CYP2D6; assay type: ADME
Cytochrome P450 3A4 = Cytochrome P450 3A4 (Homo sapiens, UniProt P08684); assay: Inhibition of CYP3A4; assay type: ADME
[14] = target: Histamine H3 receptor (Rattus norvegicus) (UniProt Q9QYN8); assay: Antagonist activity at histamine H3 receptor on rat cortex membrane by [35S]GTPgammaS binding assay; assay type: functional, tissue-based
[15] = target: Histamine H3 receptor (Rattus norvegicus) (UniProt Q9QYN8); assay: Inverse agonist activity at histamine H3 receptor on rat cortex membrane by [35S]GTPgammaS binding assay; assay type: functional
[16] = target: Voltage-gated inwardly rectifying potassium channel KCNH2 (Homo sapiens, UniProt Q12809); assay: Inhibition of human ERG by patch clamp assay
Method in brief: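 hERG inhibition measured in a patch clamp assay.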

[17] = Plasma protein binding in mouse at 5 uM after 1 hr by LC-MS/MS analysis; assay type: ADME, cell-free; conditions: read-out: PPB (converted)
[18] = Plasma protein binding in rat at 5 uM after 1 hr by LC-MS/MS analysis; assay type: ADME, cell-free; conditions: read-out: PPB (converted)
[19] = Plasma protein binding in dog at 5 uM after 1 hr by LC-MS/MS analysis; assay type: ADME, cell-free, Canis lupus familiaris; conditions: read-out: PPB (converted)
[20] = Plasma protein binding in human at 5 uM after 1 hr by LC-MS/MS analysis; assay type: ADME, cell-free; conditions: read-out: PPB (converted)
[21] = Fraction unbound in rat brain homogenate; assay type: ADME, tissue-based
[22] = Solubility of the compound in water; assay type: physicochemical; conditions: buffer
Salmonella typhimurium = assay: Genotoxicity against Salmonella typhimurium by AMES test; assay type: toxicity, organism-based; conditions: salmonella enterica subsp. enterica serovar typhimurium
Rattus norvegicus [23] = assay: Antidipsogenic activity in ip dosed Harlan Long Evans rat assessed as inhibition of RAMH-induced water drinking; assay type: functional
Method in brief: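 Water drinking for 30 min beginning 20 min after RAMH (10 mg/kg ip); test compound in saline given beforehand. Per-rat percent inhibition normalized to RAMH group mean drinking; group means compared by one-way ANOVA with Dunnett's test versus RAMH group.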

Rattus norvegicus [24] = assay: Wake promoting activity in ip dosed rat assessed as increased wake activity after 4 hrs; assay type: functional, organism-based
Rattus norvegicus [25] = assay: Wake promoting activity in rat assessed as cumulative wake time at 10 mg/kg, ip after 4 hrs (reference value: 76+/-6 mins); assay type: functional; conditions: route intraperitoneal
Rattus norvegicus [26] = assay: Wake promoting activity in rat assessed as cumulative wake time at 30 mg/kg, ip after 4 hrs (reference value: 76+/-6 mins); assay type: functional; conditions: route intraperitoneal
Rattus norvegicus [27] = assay: Toxicity in rat assessed as rat assessed as sleep rebound up to 30 mg/kg, ip up to 22 hrs; assay type: organism-based; parameters: dose 30 mg/kg, route intraperitoneal; conditions: in vivo
Method in brief: (§2)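 Rats implanted for chronic EEG/EMG recording, dosed ip up to 30 mg/kg; EEG monitored for adverse activity, and sleep after the wake period scored for rebound up to 22 h post-dose.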

Rattus norvegicus [28] = assay: Toxicity in rat assessed as rat assessed as adverse EEG activity up to 30 mg/kg, ip; assay type: organism-based; parameters: dose 30 mg/kg, route intraperitoneal; conditions: in vivo; method in brief: as §2
Caco-2 = assay: Permeability across human Caco2 cells; assay type: ADME, cell-based

Histamine H3 receptor (Rattus norvegicus, UniProt Q9QYN8), sequence (Q9QYN8 whole entry): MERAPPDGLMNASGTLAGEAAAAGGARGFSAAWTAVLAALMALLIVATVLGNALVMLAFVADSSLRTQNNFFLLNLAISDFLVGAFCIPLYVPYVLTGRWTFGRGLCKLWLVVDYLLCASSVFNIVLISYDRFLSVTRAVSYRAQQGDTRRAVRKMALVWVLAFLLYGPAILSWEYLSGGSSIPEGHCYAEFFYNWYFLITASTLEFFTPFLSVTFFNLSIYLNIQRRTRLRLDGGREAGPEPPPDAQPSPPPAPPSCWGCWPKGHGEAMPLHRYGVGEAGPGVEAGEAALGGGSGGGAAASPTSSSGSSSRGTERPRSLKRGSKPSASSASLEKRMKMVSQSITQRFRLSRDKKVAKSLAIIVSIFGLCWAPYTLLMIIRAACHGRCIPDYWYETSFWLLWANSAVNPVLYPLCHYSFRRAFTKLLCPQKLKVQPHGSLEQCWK
Histamine H3 receptor (Homo sapiens, UniProt Q9Y5N1), sequence (Q9Y5N1 whole entry): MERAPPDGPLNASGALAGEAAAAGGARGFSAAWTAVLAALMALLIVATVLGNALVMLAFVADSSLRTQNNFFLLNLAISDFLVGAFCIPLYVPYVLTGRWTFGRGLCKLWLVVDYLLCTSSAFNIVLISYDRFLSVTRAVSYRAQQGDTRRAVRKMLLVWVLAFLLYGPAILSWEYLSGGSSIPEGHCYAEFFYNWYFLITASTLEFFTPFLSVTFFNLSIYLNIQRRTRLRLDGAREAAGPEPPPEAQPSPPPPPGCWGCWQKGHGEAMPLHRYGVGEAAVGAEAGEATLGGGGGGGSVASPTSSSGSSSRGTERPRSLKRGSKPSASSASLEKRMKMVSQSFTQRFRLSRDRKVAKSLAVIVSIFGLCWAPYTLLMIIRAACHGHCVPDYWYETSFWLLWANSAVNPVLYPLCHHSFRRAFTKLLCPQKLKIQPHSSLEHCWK
Cytochrome P450 3A4, sequence (P08684 whole entry): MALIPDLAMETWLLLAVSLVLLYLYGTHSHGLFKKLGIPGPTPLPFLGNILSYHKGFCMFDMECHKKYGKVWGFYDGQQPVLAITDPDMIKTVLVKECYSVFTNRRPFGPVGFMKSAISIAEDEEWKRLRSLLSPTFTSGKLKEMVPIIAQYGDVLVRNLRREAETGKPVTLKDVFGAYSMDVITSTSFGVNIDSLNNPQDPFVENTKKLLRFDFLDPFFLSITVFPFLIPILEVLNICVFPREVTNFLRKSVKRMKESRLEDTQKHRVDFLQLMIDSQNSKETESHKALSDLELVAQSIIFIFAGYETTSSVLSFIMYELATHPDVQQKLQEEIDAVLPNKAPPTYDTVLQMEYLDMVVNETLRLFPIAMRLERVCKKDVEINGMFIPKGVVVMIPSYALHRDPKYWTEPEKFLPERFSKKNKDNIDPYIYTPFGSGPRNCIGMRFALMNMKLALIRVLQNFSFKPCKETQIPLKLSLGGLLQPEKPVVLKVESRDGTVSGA
Cytochrome P450 2D6, sequence (P10635 whole entry): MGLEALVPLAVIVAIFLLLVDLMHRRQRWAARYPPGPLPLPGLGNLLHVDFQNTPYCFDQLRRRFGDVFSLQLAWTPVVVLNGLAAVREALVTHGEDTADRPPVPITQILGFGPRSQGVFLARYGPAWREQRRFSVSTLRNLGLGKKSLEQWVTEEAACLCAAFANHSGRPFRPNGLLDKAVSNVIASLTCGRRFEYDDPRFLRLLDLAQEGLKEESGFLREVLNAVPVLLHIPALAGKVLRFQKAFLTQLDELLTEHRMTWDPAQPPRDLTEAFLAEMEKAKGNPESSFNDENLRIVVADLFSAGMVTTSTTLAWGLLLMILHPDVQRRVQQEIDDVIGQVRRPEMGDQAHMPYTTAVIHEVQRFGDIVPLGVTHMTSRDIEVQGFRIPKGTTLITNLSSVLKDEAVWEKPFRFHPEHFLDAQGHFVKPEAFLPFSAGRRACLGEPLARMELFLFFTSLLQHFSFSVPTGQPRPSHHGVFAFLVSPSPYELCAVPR
Histamine H3 receptor (Rattus norvegicus), sequence (Q9QYN8 whole entry): as the sequence (Q9QYN8 whole entry) above
Histamine H1 receptor, sequence (P35367 whole entry): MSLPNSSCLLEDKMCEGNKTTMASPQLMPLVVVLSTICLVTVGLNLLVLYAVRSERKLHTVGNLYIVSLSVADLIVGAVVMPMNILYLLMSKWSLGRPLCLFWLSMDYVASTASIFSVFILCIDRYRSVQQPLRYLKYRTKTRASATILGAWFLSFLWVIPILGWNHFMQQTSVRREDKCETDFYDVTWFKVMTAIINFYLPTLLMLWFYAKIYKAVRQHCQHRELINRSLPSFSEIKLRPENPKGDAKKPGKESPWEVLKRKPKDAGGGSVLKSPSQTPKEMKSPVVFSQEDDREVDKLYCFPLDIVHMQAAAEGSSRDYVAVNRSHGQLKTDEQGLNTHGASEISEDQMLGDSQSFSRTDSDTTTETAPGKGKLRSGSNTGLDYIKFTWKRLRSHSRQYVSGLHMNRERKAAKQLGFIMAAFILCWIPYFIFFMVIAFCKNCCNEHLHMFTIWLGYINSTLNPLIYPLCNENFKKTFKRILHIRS
Cytochrome P450 2C19, sequence (P33261 whole entry): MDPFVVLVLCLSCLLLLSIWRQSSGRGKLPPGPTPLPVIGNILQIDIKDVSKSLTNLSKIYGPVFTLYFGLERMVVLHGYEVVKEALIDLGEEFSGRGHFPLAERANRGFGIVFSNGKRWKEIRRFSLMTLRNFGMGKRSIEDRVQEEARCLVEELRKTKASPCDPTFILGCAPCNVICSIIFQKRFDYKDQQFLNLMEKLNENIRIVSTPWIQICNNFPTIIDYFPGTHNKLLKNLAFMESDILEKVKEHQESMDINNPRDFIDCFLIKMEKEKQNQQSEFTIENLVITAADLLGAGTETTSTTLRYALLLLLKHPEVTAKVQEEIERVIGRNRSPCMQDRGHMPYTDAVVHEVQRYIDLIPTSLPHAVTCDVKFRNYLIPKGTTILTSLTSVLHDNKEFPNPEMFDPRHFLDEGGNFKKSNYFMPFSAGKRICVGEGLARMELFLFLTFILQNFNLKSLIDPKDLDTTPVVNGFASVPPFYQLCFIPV
Cytochrome P450 2C9, sequence (P11712 whole entry): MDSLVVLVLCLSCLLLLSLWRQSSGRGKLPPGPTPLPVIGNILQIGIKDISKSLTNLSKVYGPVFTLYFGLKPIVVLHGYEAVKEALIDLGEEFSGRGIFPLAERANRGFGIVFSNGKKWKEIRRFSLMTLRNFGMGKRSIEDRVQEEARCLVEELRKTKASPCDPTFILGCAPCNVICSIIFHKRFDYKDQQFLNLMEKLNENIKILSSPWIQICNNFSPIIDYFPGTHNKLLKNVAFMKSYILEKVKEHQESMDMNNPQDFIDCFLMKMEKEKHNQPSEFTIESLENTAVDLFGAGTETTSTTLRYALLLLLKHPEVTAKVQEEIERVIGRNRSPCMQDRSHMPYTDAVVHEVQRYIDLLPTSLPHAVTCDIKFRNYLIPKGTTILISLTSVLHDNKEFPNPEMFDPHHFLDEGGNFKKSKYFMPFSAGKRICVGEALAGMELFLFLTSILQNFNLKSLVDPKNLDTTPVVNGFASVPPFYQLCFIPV
Histamine H2 receptor, sequence (P25021 whole entry): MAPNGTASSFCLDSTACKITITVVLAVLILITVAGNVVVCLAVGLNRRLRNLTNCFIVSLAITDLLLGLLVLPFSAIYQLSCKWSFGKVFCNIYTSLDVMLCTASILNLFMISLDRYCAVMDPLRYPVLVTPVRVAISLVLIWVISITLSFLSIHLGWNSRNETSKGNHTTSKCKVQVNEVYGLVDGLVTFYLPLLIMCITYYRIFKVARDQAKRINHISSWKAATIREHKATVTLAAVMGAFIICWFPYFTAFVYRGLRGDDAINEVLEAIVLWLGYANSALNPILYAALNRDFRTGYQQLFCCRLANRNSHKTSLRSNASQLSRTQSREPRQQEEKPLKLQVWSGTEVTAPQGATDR
Voltage-gated inwardly rectifying potassium channel KCNH2, sequence (Q12809 whole entry): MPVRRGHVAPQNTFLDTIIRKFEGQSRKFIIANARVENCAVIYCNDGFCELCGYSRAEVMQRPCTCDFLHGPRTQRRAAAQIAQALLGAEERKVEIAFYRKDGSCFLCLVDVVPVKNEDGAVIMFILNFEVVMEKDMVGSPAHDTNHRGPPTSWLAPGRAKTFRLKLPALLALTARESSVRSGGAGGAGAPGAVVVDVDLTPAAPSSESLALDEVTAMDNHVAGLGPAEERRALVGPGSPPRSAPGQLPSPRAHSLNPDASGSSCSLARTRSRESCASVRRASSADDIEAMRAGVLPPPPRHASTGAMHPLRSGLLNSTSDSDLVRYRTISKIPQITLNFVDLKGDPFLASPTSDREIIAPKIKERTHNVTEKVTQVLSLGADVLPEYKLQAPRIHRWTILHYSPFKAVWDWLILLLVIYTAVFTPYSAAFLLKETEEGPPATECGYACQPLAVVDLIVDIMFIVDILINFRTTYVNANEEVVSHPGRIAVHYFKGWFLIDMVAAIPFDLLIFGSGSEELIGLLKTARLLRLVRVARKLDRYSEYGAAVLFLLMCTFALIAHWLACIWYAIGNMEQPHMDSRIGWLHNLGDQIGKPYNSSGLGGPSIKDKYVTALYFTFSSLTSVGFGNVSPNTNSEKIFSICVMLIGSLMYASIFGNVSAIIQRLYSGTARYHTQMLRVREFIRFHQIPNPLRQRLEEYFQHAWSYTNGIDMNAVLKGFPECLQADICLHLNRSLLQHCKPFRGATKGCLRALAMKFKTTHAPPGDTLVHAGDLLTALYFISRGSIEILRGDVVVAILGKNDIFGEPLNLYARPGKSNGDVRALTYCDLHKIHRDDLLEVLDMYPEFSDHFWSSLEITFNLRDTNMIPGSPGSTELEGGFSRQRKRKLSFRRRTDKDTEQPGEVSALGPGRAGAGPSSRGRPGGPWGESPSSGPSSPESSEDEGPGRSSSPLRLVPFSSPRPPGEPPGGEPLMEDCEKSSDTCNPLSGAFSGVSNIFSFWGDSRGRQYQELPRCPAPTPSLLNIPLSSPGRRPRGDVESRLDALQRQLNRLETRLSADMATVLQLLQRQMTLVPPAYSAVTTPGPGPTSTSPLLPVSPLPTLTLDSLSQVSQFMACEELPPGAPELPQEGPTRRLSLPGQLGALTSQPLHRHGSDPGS

SMILES: C[C@@H](COc1ccc(-c2cn[nH]c(=O)c2)cc1)CN1CCC[C@H]1C
- Ki (Histamine H3 receptor [1]): 43 nM

SMILES: COCn1ncc(OC)c(-c2ccc(OCCCN3CCC[C@H]3C)cc2)c1=O
- Ki (Histamine H3 receptor [2]): 10 nM
- Ki (Histamine H3 receptor [1]): 19 nM

SMILES: COCn1ncc(-c2ccc(OCCCN3CCC[C@H]3C)cc2)c(OC)c1=O
- Ki (Histamine H3 receptor [2]): 5 nM
- Ki (Histamine H3 receptor [1]): 13 nM

SMILES: C[C@@H](COc1ccc(-c2cn[nH]c(=O)c2)cc1)CN1CCCCC1
- Ki (Histamine H3 receptor [2]): 47 nM
- Ki (Histamine H3 receptor [1]): 131 nM

SMILES: COc1cn[nH]c(=O)c1-c1ccc(OCCCN2CCC[C@H]2C)cc1
- Ki (Histamine H3 receptor [2]): 20 nM
- Ki (Histamine H3 receptor [1]): 62 nM

SMILES: C[C@H](COc1ccc(-c2cn[nH]c(=O)c2)cc1)CN1CCC[C@H]1C
- Ki (Histamine H3 receptor [1]): 4 nM
- half-life [3]: 126 min
- Vd [4]: 3.9 L/kg
- clearance [5]: 21 mL/min/kg
- AUC(0-t) [6]: 762 ng·h/mL
- Cmax [7]: 187 ng/mL
- bioavailability [8]: 24%
- Kp at 6 h [9]: 6.2
- Ki (Histamine H1 receptor): > 10000 nM
- Ki (Histamine H2 receptor): > 10000 nM
- Ki (Histamine H4 receptor): > 10000 nM
- half-life [10]: > 40 min
- half-life [11]: > 40 min
- half-life [12]: > 40 min
- half-life [13]: > 40 min
- IC50 (Cytochrome P450 1A2): > 30000 nM
- IC50 (Cytochrome P450 2C9): > 30000 nM
- IC50 (Cytochrome P450 2C19): > 30000 nM
- IC50 (Cytochrome P450 2D6): > 30000 nM
- IC50 (Cytochrome P450 3A4): > 30000 nM

More lines, main results first:

- Ki (Histamine H3 receptor [2]): 25 nM
- Ki (Histamine H3 receptor [1]): 34 nM
SMILES: C[C@H](COc1ccc(-c2cn[nH]c(=O)c2)cc1)CN1CCCCC1

- Ki (Histamine H3 receptor [2]): 4 nM
- Ki (Histamine H3 receptor [1]): 14 nM
- half-life [3]: 24 min
- Vd [4]: 3.2 L/kg
- clearance [5]: 93 mL/min/kg
- AUC(0-t) [6]: 42 ng·h/mL
- Cmax [7]: 53 ng/mL
- bioavailability [8]: 6%
- Ki (Histamine H1 receptor): > 10000 nM
- Ki (Histamine H2 receptor): > 10000 nM
- Ki (Histamine H4 receptor): > 10000 nM
- half-life [10]: > 40 min
- half-life [11]: > 40 min
- half-life [12]: > 40 min
- half-life [13]: > 40 min
- IC50 (Cytochrome P450 1A2): > 30000 nM
- IC50 (Cytochrome P450 2C9): > 30000 nM
- IC50 (Cytochrome P450 2C19): > 30000 nM
- IC50 (Cytochrome P450 2D6): > 30000 nM
- IC50 (Cytochrome P450 3A4): > 30000 nM
SMILES: COCn1ncc(-c2ccc(OCCCN3CCC[C@H]3C)cc2)cc1=O

- Ki (Histamine H3 receptor [2]): 3 nM
- Ki (Histamine H3 receptor [1]): 9 nM
- clearance [5]: 10 mL/min/kg
- AUC(0-t) [6]: 1290 ng·h/mL
- Cmax [7]: 401 ng/mL
- bioavailability [8]: 22%
- Kp at 6 h [9]: 1.8
- Activity [14]: Active
- Activity [15]: Active
- fraction unbound at 1 h, 5 µM [17]: 0.8
- fraction unbound at 1 h, 5 µM [18]: 0.8
- fraction unbound at 1 h, 5 µM [19]: 0.8
- fraction unbound at 1 h, 5 µM [20]: 0.8
- fraction unbound [21]: 0.45
- solubility [22]: soluble
- permeability (Caco-2): permeable
SMILES: C[C@@H]1CCCN1CCCOc1ccc(-c2cn[nH]c(=O)c2)cc1
- IC50 [16]: 10000 nM
- Activity (Salmonella typhimurium): Non-toxic
- ED50 (Rattus norvegicus [23]): 0.03 mg/kg
- Activity (Rattus norvegicus [24]): Dose-dependent effect
- Time (Rattus norvegicus [25]): 191 min
- Activity (Rattus norvegicus [26]): 95%
- Activity (Rattus norvegicus [27]): Non-toxic
- Activity (Rattus norvegicus [28]): Non-toxic
